Assay outcomes deposited in PubChem by Johns Hopkins Ion Channel Center.
Most compounds without a hit are left out; they make up all but 2.3% or so of the library.
TRPC6 act: activates the mouse TRPC6 cation channel | Q61143 | HEK293-TRPC6 membrane potential dye fluorescence; hits give high values | B-score at 10 µM | 310,000 tested, 0.13% active;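 active = B-score of the integrated fluorescence ratio above library mean plus 3 SD, and starting fluorescence ratio within library mean plus 5 SD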;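 note: higher score means more depolarization so channel activation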
Target sequence (Q61143 whole entry, looked up): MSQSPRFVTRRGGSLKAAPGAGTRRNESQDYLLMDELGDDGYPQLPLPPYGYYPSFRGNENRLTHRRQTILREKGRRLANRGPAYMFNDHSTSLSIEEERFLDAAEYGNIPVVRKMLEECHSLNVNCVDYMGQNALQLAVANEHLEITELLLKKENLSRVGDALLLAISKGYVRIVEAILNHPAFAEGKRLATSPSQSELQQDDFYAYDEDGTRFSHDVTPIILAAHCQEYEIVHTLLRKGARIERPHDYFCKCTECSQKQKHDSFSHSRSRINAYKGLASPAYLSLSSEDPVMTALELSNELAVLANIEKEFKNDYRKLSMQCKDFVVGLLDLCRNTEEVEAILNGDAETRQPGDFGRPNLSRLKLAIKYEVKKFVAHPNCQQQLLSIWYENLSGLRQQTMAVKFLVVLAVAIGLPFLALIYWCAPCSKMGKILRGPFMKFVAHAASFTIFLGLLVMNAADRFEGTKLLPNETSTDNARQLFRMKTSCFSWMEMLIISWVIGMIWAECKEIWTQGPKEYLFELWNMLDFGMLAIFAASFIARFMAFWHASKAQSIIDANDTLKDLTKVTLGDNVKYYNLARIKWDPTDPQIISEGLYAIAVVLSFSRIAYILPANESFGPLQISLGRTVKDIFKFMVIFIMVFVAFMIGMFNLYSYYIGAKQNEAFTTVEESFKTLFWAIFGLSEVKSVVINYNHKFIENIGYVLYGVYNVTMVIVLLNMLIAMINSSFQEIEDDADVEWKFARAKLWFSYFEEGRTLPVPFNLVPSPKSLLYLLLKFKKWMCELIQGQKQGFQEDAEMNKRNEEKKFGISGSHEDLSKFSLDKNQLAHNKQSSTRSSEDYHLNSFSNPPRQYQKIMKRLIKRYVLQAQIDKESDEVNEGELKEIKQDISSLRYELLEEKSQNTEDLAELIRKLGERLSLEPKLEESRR
TRPC6 inh: inhibitors of mouse TRPC6 channel. Q61143. HEK293-TRPC6, membrane potential dye, ACh-evoked depolarization; hits give low values. B-score at 10 µM. 310,000 tested, 1.1% active;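 active = B-score under library mean minus 3 SD, initial fluorescence not abnormally high, positive integrated signal ratio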;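 note: B-score derived from integrated fluorescence ratio over the kinetic read; more negative B-score means stronger inhibition of depolarization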
TRPC4 block: inhibitors of mouse TRPC4 channel; B-score at 10 µM; HEK293 TRPC4beta/mu-opioid, DAMGO-evoked Fluo4 calcium flux; hits give low values; AID 2247; 300,000 tested, 0.39% active;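 active = B-score over 3 SD under the library average, no early fluorescence shift, positive overall ratio signal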
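material = TRPC4beta/mu-opioid receptor HEK293 cell line | probe or stimulus = sequential submaximal and maximal DAMGO stimulation | compound dosing = one concentration per compound | measured by = Fluo4 Ca2+ flux fluorescence | evaluation = integrated fluorescence ratio relative to baseline, converted to per-well B score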
TRPC4 PAM: allosteric potentiators of mouse TRPC4 channel; Q9QUQ5; 310,000 tested, 0.42% active; HEK293 TRPC4beta/mu-opioid, DAMGO EC20, Fluo-4 Ca2+ flux; hits give high values; B-score at 10 µM;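 active = B-score of calcium response area above 5 SD of library B-scores, with initial fluorescence ratio within 5 SD of library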;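 note: B-score of integrated fluorescence ratio over time as area under calcium response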
TRPC4 act: activators of mouse TRPC4 channel. 310,000 tested, 0.49% active. AID 2237. HEK293 TRPC4beta/mu-opioid, Fluo4 calcium fluorescence; hits give high values. B-score at 10 µM;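 active = B-score above 5 SD of library B-scores, and initial fluorescence ratio not above library mean plus 5 SD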;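 note: positive B-score marks a calcium rise read as TRPC4 activation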
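System: HEK293 cells stably co-expressing mouse TRPC4beta and mu-opioid receptor; Schedule: Fluo4 dye loading 45 min at room temperature, 110 s recording; Detection: Fluo4 fluorescence, kinetic; Evaluation: B-scored integrated calcium fluorescence ratio; Controls: buffer (low) and maximal DAMGO (high).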
TRPC4 spec 2: mouse TRPC4 off-target activity of TRPC6 inhibitors, second screen; 920 tested, 42% active; inhibition, % at 10 µM; shares compounds with TRPC6 inh; AID 2776; HEK293 TRPC4/MOR, membrane potential dye fluorescence; channel activated by saturating DAMGO dose;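 active = compounds whose fluorescence signal differed from control wells by over 3 SD, either direction, in both duplicate plates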
TRPC4 spec: mouse TRPC4 off-target activity of TRPC6 inhibitors | 920 tested, 61% active | activity change, negative = inhibition, % at 10 µM | HEK293 TRPC4/mu-opioid, membrane potential fluorescence | shares compounds with TRPC6 inh;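 active = rise or fall in signal beyond 3 SD of buffer-only wells in both replicate plates, either sign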;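 note: integrated kinetic ratio of fluorescence range over baseline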
HEK293 MPD ctr 2-1: parental HEK293 nonspecific activity of TRPC6 inhibitors, second screen. shares compounds with TRPC6 inh. parental HEK293 membrane potential dye fluorescence; maximal acetylcholine challenge after compound addition. signal change vs control, % at 10 µM. 920 tested, 31% active. AID 2779;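 active = membrane potential signal moving either way by over 3 SD of the maximum-effect control, in both duplicate plates, meaning non-specific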
HEK293 MPD ctr-1: parental HEK293 nonspecific activity of TRPC6 inhibitors. membrane potential signal change, % at 10 µM. parental HEK293 membrane potential dye fluorescence. 920 tested, 60% active. shares compounds with TRPC6 inh. AID 2780;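 active = membrane potential signal shifting up or down by more than 3 SD of buffer-only wells, on both duplicate plates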
HEK293 MPD ctr-2: parental HEK293 nonspecific activity of TRPC6 modulators | 2,400 tested, 51% active | shares compounds with TRPC6 inh | membrane potential dye fluorescence | AID 488924 | membrane potential signal change, % at 10 µM;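 active = membrane potential signal moves up or down beyond 5 SD from buffer-only wells, on both duplicate plates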
HEK293 MPD ctr 2-2: parental HEK293 nonspecific activity of TRPC6 modulators, second screen; shares compounds with TRPC6 inh; membrane potential dye fluorescence; after compound, maximal acetylcholine stimulation; inhibition, % at 10 µM; 2,400 tested, 14% active;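 active = membrane potential signal drops by more than 5 SD from the mean control signal, in both duplicate plates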;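 note: plate controls were acetylcholine ECmax control wells for no effect and buffer only wells for full effect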
TRPC4/MOR mod: selectivity of TRPC6 modulators against mouse TRPC4; percent change from control (negative = decrease, positive = increase), % at 10 µM; AID 488927; 2,400 tested, 69% active; shares compounds with TRPC6 inh; HEK293 TRPC4/mu-opioid, membrane potential fluorescence;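 active = membrane potential signal moved up or down beyond 5 SD of buffer control wells, in both duplicate plates, actives on both sides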;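 note: plate controls were assay buffer wells for no effect and DAMGO maximal-effect wells for full effect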
TRPC4 ctr inh 2: mouse TRPC4 off-target activity of TRPC6 modulators, second screen; shares compounds with TRPC6 inh; HEK293 TRPC4/mu-opioid, membrane potential dye fluorescence; stimulated with maximal-effect DAMGO; inhibition, % at 10 µM; 2,400 tested, 55% active;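 active = drop in membrane potential signal beyond 5 SD of the control wells in both duplicate plates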;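 note: TRPC4 counter screen for TRPC6 hits run under conditions tuned for TRPC6 not TRPC4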
TRPC6 inh conf: mouse TRPC6 inhibitor confirmation; HEK293-TRPC6, membrane potential dye, ACh-evoked depolarization; 3,300 tested, 43% active; inhibition, % at 10 µM; AID 488960; shares compounds with TRPC6 inh;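 active = fluorescence ratio falls more than 5 SD below the full-stimulation control mean, in both duplicate runs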;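 note: integrated fluorescence ratio of peak minus minimum over baseline after agonist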
TRPC6 act confirm: mouse TRPC6 activator confirmation. shares compounds with TRPC6 inh. HEK293-TRPC6 membrane potential dye fluorescence, FDSS. activation, % at 10 µM. 2,800 tested, 11% active. AID 488961;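 active = ratio signal rise beyond 5 SD above unstimulated control wells' mean, seen in both duplicate runs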;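 note: plate controls were buffer EC0 wells for no effect and acetylcholine ECmax response for full effect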
An asterisk follows results filed as active; i = inactive; nt = no result given; ! = a repeat was not active.

SMILES	TRPC6 act	TRPC6 inh	TRPC4 block	TRPC4 PAM	TRPC4 act	HEK293 MPD ctr-2	HEK293 MPD ctr 2-2	TRPC4/MOR mod	TRPC4 ctr inh 2	TRPC6 inh conf	TRPC6 act confirm	others
O=C(NCCS(=O)(=O)N1CCCCCC1)c1ccc(F)cc1	i	i	i	i	i	nt	nt	nt	nt	nt	nt
C=CCn1c2ccccc2c2nnc(SCCN3CCCCC3)nc21	i	-8.6*	i	i	i	nt	nt	nt	nt	i	i	TRPC4 spec 2=73%*;TRPC4 spec=-14%*;HEK293 MPD ctr 2-1=i;HEK293 MPD ctr-1=-154%*
CCN(CC)CC(=O)Nc1ccc(-c2nc3cc(NC(=O)CN(CC)CC)ccc3o2)cc1	i	-8.7*	i	i	i	nt	nt	nt	nt	i	nt	TRPC4 spec 2=72%*;TRPC4 spec=i;HEK293 MPD ctr 2-1=i;HEK293 MPD ctr-1=i
O=C(CN1C(=O)COc2ccccc21)NCCCN1CCCC1	i	i	i	i	i	nt	nt	nt	nt	nt	nt
COCCCC/C(=N\OCCN)c1ccc(C(F)(F)F)cc1	i	-5*!	i	i	i	i	i	12%*	48%*	43%*	i
O=S(=O)(NCCNc1ncc(C(F)(F)F)cc1Cl)C(F)(F)F	i	-5.3*	i	i	i	i	i	14%*	32%*	50%*	i
CCCn1nc(CC(=O)OCC)c2ccccc2c1=O	i	i	i	i	i	nt	nt	nt	nt	nt	nt
CCC(C)c1ccccc1NC(=O)COC(=O)C1=COCCO1 (stereo unspecified)	i	i	i	i	i	nt	nt	nt	nt	nt	nt
COc1ccccc1Nc1nc(NCCCN(C)C)nc(N)c1[N+](=O)[O-]	i	-6.4*	i	i	i	i	i	i	49%*	42%*	i
CN(C)CCN(C(=O)c1ccc2c(c1)OCCO2)c1nc2c(Cl)cccc2s1	i	-7.2*	i	i	i	nt	nt	nt	nt	98%*	i	TRPC4 spec 2=26%*;TRPC4 spec=-22%*;HEK293 MPD ctr 2-1=i;HEK293 MPD ctr-1=-288%*
CC(C)(C)c1ccc(OCCCCCCN2CCNCC2)cc1	i	-7.7*	i	i	i	nt	nt	nt	nt	61%*	i	TRPC4 spec 2=52%*;TRPC4 spec=-0.1%*;HEK293 MPD ctr 2-1=i;HEK293 MPD ctr-1=2.7%*
COc1ccc2c(c1)Sc1ccccc1N2CCN(C)C	i	-5.1*	i	i	50*	i	i	39%*	82%*	52%*	i
COC(=O)c1sccc1S(=O)(=O)N1CCCC(N(C)CCc2ccccn2)C1 (stereo unspecified)	i	i	i	i	i	nt	nt	nt	nt	nt	nt
O=C(Nc1cc([N+](=O)[O-])ccc1N1CCCC1)c1ccccc1	i	i	i	i	i	nt	nt	nt	nt	nt	nt
